Laboratory results from publication PMC6660416 (Cell, 2019).

How the values were obtained:
5-HT2A-RLuc = assay: BRET association assay, 5-HT2A-RLuc and mVenus-nanobody; format: cell-based; settings: 5-HT at 1μM or above
MRGPRX2 = assay: Transcription factor reporter primary screen; format: cell-based; settings: MRGPRX2 activated by (+)-morphine, 4 hrs post-ligand addition
R7 tTA = assay: tTA reporter assay; format: cell-based; settings: increasing concentrations of DOX
How it was run: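 Six hours after transfection, cells were washed and dissociated with versene. They were resuspended in DMEM + 1% dialyzed FBS and plated on poly-L-lysine 384-well plates at 10,000 cells/well. Doxycycline HCl, prepared in plating media at 2x, was added for 20–22 hr overnight. Media was then removed and 1:20-diluted Bright-Glo luciferase reagent was added for luminescence read-out.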

5-HT2A-Gαq = 5-HT2A-Gαq (Homo sapiens, UniProt P28223+P50148); assay: Saturation radioligand binding assay with [3H]LSD

SMILES: NCCc1c[nH]c2ccc(O)cc12 [5-HT, serotonin]
- effect of agonist on VGS-Nb2 association to 5-HT2A (5-HT2A-RLuc): no effect

SMILES: CN1CC[C@@]23c4c5ccc(O)c4O[C@@H]2[C@H](O)C=C[C@@H]3[C@@H]1C5 [(+)-morphine]
- SRE minimal promoter luciferase response (MRGPRX2): 5 fold
- SRF minimal promoter luciferase response (MRGPRX2): 5 fold

SMILES: C[C@H]1c2cccc(O)c2C(=O)C2=C(O)[C@]3(O)C(=O)C(C(N)=O)=C(O)[C@@H](N(C)C)[C@@H]3[C@@H](O)[C@@H]21 [DOX, doxycycline]
- sensitivity of R7 consensus tTA to doxycycline in TETO7-Rluc reporter (R7 tTA): completely resistant

SMILES: [3H]CN1C[C@H](C(=O)N(CC)CC)C=C2c3cccc4[nH]cc(c34)C[C@H]21 [[^3H]LSD, [N-Methyl-^3H]-Lysergic Acid Diethylamide]
- BMax (5-HT2A-Gαq; 5HT2A-Gaq membrane + 5uM VGS-Nb2): 1993 fmol/mg
- BMax (5-HT2A-Gαq; 5HT2A-Gaq membrane, vehicle): 1333 fmol/mg
